As usually defined, the IC50 is the midpoint of a concentration-inhibition curve. What is called Ki is the dissociation constant of the complex between target and ligand, obtained from inhibition or displacement. A low value points to higher affinity. Broadly, the inhibition is the relative decrease from the control value, in per cent.

Assay [1] has as its target T1, Mu-type opioid receptor (Cavia porcellus, UniProt P97266). Put plainly: Agonist activity at mu opioid receptor in guinea pig ileum assessed as inhibition of electrically-stimulated muscle contraction. It is filed as functional, tissue-based. The gist of the method:
(§1)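 Reference agonists run alongside: deltorphin II for delta in mouse vas deferens (MVD) and endomorphin 2 for mu in guinea pig ileum (GPI).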

Assay [2] deals with Delta-type opioid receptor (Homo sapiens, UniProt P41143). In words: Displacement of [3H]deltorphin 2 from delta opioid receptor. A general note: Displacement assays read how much labelled ligand stays bound in the presence of the test substance.
Delta-type opioid receptor (Homo sapiens, UniProt P41143), sequence (P41143 whole entry): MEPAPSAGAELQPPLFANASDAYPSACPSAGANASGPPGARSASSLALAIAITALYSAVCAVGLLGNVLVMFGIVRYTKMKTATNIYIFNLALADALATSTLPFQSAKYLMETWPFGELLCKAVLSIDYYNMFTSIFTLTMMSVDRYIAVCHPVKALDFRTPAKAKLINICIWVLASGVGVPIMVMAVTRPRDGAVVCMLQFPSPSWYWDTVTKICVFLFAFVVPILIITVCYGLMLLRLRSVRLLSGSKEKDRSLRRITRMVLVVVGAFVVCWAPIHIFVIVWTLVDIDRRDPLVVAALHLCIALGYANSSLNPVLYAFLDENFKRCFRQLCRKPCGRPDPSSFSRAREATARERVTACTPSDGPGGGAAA
In assay [3] the target is Mu-type opioid receptor (Homo sapiens, UniProt P35372). In words: Displacement of [3H]DAMGO from human mu opioid receptor.
Mu-type opioid receptor (Homo sapiens, UniProt P35372), sequence (P35372 whole entry): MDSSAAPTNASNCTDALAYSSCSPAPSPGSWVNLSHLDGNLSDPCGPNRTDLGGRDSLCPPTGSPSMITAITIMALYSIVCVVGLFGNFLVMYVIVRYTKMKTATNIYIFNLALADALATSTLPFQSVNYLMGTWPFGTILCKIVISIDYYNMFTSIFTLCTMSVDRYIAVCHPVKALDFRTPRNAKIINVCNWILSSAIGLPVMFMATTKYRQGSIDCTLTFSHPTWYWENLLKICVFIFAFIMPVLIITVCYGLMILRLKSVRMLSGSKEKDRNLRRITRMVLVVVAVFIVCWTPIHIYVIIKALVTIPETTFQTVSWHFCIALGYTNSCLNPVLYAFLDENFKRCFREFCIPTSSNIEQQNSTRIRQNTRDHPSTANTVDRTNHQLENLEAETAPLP
For assay [4], the target named is Mu-type opioid receptor (Cavia porcellus) (UniProt P97266). In words: Agonist activity at mu opioid receptor in guinea pig ileum assessed as inhibition of electrically-stimulated muscle contraction at 10 uM. It is filed as functional, tissue-based.
Mu-type opioid receptor (Cavia porcellus), sequence (P97266 whole entry): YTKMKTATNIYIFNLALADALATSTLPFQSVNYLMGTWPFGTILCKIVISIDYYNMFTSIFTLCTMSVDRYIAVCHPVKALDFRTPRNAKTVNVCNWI
For assay [5], the species on record is Homo sapiens. In words: Selectivity for human mu opioid receptor over human delta opioid receptor.
Assay [6] deals with T2, Delta-type opioid receptor (Mus musculus, UniProt P32300). Put plainly: Agonist activity at delta opioid receptor in mouse vas deferens assessed as inhibition of electrically-stimulated muscle contraction. The class given is functional, tissue-based. A digest of the protocol: as §1
T2 sequence (P32300 whole entry): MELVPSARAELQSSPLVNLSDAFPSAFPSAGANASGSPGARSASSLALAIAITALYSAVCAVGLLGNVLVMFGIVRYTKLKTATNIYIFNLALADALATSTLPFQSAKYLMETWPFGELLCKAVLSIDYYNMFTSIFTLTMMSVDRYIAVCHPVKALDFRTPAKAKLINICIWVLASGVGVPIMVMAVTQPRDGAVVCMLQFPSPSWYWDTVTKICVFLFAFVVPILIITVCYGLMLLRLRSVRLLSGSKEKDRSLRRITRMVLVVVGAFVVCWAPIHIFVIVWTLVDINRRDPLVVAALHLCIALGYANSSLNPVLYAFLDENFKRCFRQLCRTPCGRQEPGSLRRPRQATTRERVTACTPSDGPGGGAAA
The target in assay [7] is Delta-type opioid receptor (Mus musculus) (UniProt P32300). Put plainly: Agonist activity at delta opioid receptor in mouse vas deferens assessed as inhibition of electrically-stimulated muscle contraction at 10 uM. It is filed as functional, tissue-based.
Delta-type opioid receptor (Mus musculus), sequence (P32300 whole entry): as above
The target in assay [8] is T2, Delta-type opioid receptor. Put plainly: Antagonist activity at delta opioid receptor in mouse vas deferens. It is filed as functional, tissue-based. The following applies: read-out: pA2 (converted). A digest of the protocol: (§2)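 Antagonism given as pA2: the negative log of the antagonist concentration (M) that doubles the agonist concentration needed to restore the original response. The agonist was deltorphin II in MVD (delta) and endomorphin 2 in GPI (mu).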

Assay [9] deals with T1, Mu-type opioid receptor. In words: Antagonist activity at mu opioid receptor in guinea pig ileum. It is filed as functional, tissue-based. The following applies: read-out: pA2 (converted). A digest of the protocol:
as §2

T1 sequence (P97266 whole entry): as the sequence (P97266 whole entry) above

For the compound `Cc1cc(O)cc(C)c1C[C@H](N)C(=O)NCc1nc(C)c(C)[nH]c1=O`, the IC50 in [1] and in assay [6] was above 10000 nM each time. In addition, the Ki in assay [2] stood at 698 nM; in assay [3] it was 129 nM. Further, the inhibition came out at 20.6% in assay [4] and 28.1% in assay [7]. Besides, in [5], the Ratio Ki came out at 5.4. The Kb in assay [8] is 1480 nM.
As to `Cc1cc(O)cc(C)c1C[C@H](N)C(=O)NCCCCc1[nH]c(=O)c(C)nc1C`, the IC50 in assay [1] and in assay [6] was above 10000 nM in each case. For the same compound, the Ki in assay [2] turned out to be 208 nM; in assay [3], 15.4 nM. The inhibition in assay [4] is 30.1%; in assay [7] it was 0%. Further, the Ratio Ki in assay [5] is 14. For the same compound, the Kb in assay [9] was above 1000 nM; in assay [8], 2340 nM.
On to `Cc1cc(O)cc(C)c1C[C@H](N)C(=O)NCCc1nc(C)c(C)[nH]c1=O`, for which the 50% inhibitory concentration (IC50) in [1] and in assay [6] was above 10000 nM in each case. In addition, the Ki in assay [2] worked out at 93.1 nM; in assay [3], 76.5 nM. Moreover, the inhibition came out at 45% in assay [4] and 25.2% in assay [7]. Moreover, the Ratio Ki in assay [5] came to 1.2. The Kb in [8] is 1350 nM.
For `Cc1cc(O)cc(C)c1C[C@H](N)C(=O)NCCCc1nc(C)c(C)[nH]c1=O`, the IC50 in assay [1] and in assay [6] was above 10000 nM in each case. Besides, the figures for the Ki in assay [2] and in assay [3] were 269 nM and 8.88 nM, respectively. Besides, the values for the inhibition in assay [4] and in assay [7] were 22.7% and 31.1%, respectively. Moreover, in [5], the Ratio Ki worked out at 30. In assay [8], the Kb is above 3160 nM.
With `Cc1cc(O)cc(C)c1C[C@H](N)C(=O)NCCCc1nc(C)c(Cc2ccccc2)[nH]c1=O`, the IC50 in [1] and in [6] was above 10000 nM throughout. The values for the inhibition constant Ki in assay [2] and in [3] were 59.6 nM and 1 nM, respectively. The inhibition in [4] amounted to 36.7%; in [7] it was 34.6%. Also, in assay [5], the Ratio Ki turned out to be 60. For the same compound, the Kb in [8] was 1230 nM.
Regarding `Cc1cc(O)cc(C)c1C[C@H](N)C(=O)NCCCc1nc(C)c(CCc2ccccc2)[nH]c1=O`, the IC50 is 5550 nM in assay [1] and above 10000 nM in [6]. The Ki came out at 38.2 nM in assay [2] and 0.55 nM in [3]. The Ratio Ki in assay [5] turned out to be 69. In addition, the Kb in assay [9] is above 1000 nM; in [8] it was 1350 nM. Moreover, the inhibition in assay [7] worked out at 4.1%.
Consider `Cc1cccc(C)c1Cc1[nH]c(=O)c(CCCCNC(=O)[C@@H](N)Cc2c(C)cc(O)cc2C)nc1C`, for which the results for the IC50 in assay [1] and in assay [6] were 6270 nM and above 10000 nM, respectively. Besides, the Ki in [2] amounted to 5.3 nM; in assay [3], 0.66 nM. Moreover, in assay [5], the Ratio Ki was determined as 8. In addition, the Kb was above 1000 nM in assay [9] and 245 nM in assay [8]. In addition, the inhibition in assay [7] amounted to 6.4%.
For `Cc1cc(O)cc(C)c1C[C@H](N)C(=O)NCCCCc1nc(C)c(C)[nH]c1=O`, the IC50 in assay [1] and in [6] was above 10000 nM in each case. Further, the Ki in assay [2] was determined as 77.7 nM; in assay [3] it was 4.23 nM. The inhibition came to 35.1% in [4] and 26.2% in assay [7]. In assay [5], the Ratio Ki worked out at 18. For the same compound, the Kb in assay [9] was 200 nM; in [8] it was 2510 nM.
In the case of `Cc1cc(O)cc(C)c1C[C@H](N)C(=O)NCCCCc1nc(C)c(Cc2ccccc2)[nH]c1=O`, the 50% inhibitory concentration (IC50) in [1] and in assay [6] was above 10000 nM each time. In addition, the Ki in [2] came out at 8.6 nM; in [3] it was 0.42 nM. Moreover, the inhibition in [4] turned out to be 39.5%; in assay [7], 19.9%. Moreover, the Ratio Ki in [5] was determined as 20. Besides, the Kb in assay [8] is 589 nM.
As for `Cc1c[nH]c(=O)c(CCCCNC(=O)[C@@H](N)Cc2c(C)cc(O)cc2C)n1`, the IC50 in assay [1] and in [6] was above 10000 nM in each case. The Ki in assay [2] came out at 73.8 nM; in assay [3] it was 0.62 nM. Further, the inhibition in assay [4] worked out at 47.6%; in assay [7], 25.7%. Besides, the Ratio Ki in assay [5] was 119. Moreover, the Kb in assay [8] is above 3160 nM.
For the compound `Cc1cc(O)cc(C)c1C[C@H](N)C(=O)NCCCCc1nc(C)c(CCc2ccccc2)[nH]c1=O`, the IC50 in assay [1] is 15.9 nM; in assay [6], above 10000 nM. In addition, the Ki was 55.9 nM in assay [2] and 0.125 nM in assay [3]. The Ratio Ki in assay [5] worked out at 447. Further, the inhibition in assay [7] is 12.8%. The Kb in assay [8] was 447 nM.
For the compound `Cc1cc(O)cc(C)c1C[C@H](N)C(=O)NCCCCc1[nH]c(=O)cnc1C`, the IC50 in [1] and in assay [6] was above 10000 nM each time. For the same compound, the Ki worked out at 344 nM in [2] and 56.9 nM in assay [3]. In addition, the figures for the inhibition in assay [4] and in [7] were 37.1% and 28.1%, respectively. In addition, the Ratio Ki in [5] turned out to be 6. Further, the figures for the Kb in [9] and in [8] were above 1000 nM and above 3160 nM, respectively.

Source of the values: ChEMBL document CHEMBL1137484, “Design and synthesis of opioidmimetics containing 2',6'-dimethyl-L-tyrosine and a pyrazinone-ring platform” (Bioorg Med Chem Lett, 2007).
